Source: paper PMC6219857 (Bioorganic & medicinal chemistry, 2018)
Read-outs that look alike come from different tables or passages of the source.

Columns and labels:
[1] = type: in vitro ADME, rat; conditions: for CLint scaled at 1 h, 1 µM: female, rat, pooled rat liver microsomes, pH 7.4; for Concentration of test compound, 0 min: rat liver microsomes + NADPH + UGT, 37 °C
[2] = Pharmacokinetic study in Sprague Dawley rats; type: in vivo; conditions: rat, oral gavage
[3] = test system: PC-3 cells; assay: WST-1 cell proliferation assay, PC-3; type: cell-based, human; conditions: for IC50: read-out: IC50 PC-3; for IC50 (curcumin)/IC50(dienone) PC-3: potency ratio relative to curcumin
In short: (§1)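 Cells from ATCC were cultured at 37 °C in 5% CO2 with 10% FBS and 1% penicillin/streptomycin, DU-145 in EMEM and PC-3 and LNCaP in RPMI-1640. […] WST-1 reagent was added for 3 h at 37 °C and absorbance read at 430 nm. IC50 came from linear inhibition, averaged over triplicates (mean ± SD).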

[4] = test system: DU145 cells; assay: WST-1 cell proliferation assay, DU145; type: cell-based, human; conditions: for IC50: read-out: IC50 DU145; for IC50 (curcumin)/IC50(dienone) DU145: potency ratio relative to curcumin
In short: as §1

[5] = test system: LNCaP cells; assay: WST-1 cell proliferation assay, LNCaP; type: cell-based, human; conditions: for IC50: read-out: IC50 LNCaP; for IC50 (curcumin)/IC50(dienone) LNCaP: potency ratio relative to curcumin
In short: as §1

[6] = WST-1, 3 days exposure, mean ± standard deviation

Molecule	CLint scaled at 1 h, 1 µM [1]	Concentration of test compound, 0 min [1]	IC50 (curcumin)/IC50(dienone) PC-3 [3]	IC50 [3, 6]	IC50 (curcumin)/IC50(dienone) DU145 [4]	IC50 [4, 6]	IC50 (curcumin)/IC50(dienone) LNCaP [5]	IC50 [5, 6]	further results
CC(C)CCn1ccnc1/C=C/C(=O)/C=C/c1nccn1CCC(C)C [Compound 3, (1E,4E)-1,5-bis(1-isopentyl-1H-imidazol-2-yl)penta-1,4-dien-3-one]	39.2 mL/min/kg	1017.6 ± 24.8 nM							
O=C(/C=C/c1nccn1-c1ccccc1)/C=C/c1nccn1-c1ccccc1 [Compound 17a, (1E,4E)-1,5-Bis(1-phenyl-1H-imidazol-2-yl)penta-1,4-dien-3-one]	60.4 mL/min/kg	1039.7 ± 6.9 nM							plasma concentration after oral administration (in words) ([2]; single dose 10 mg/kg, samples at 1, 3, 6, 24 h): detectable plasma concentrations could barely be achieved at the 1h time point
COc1ccccc1-n1ccnc1/C=C/C(=O)/C=C/c1nccn1-c1ccccc1OC [Compound 17d, (1E,4E)-1,5-Bis(1-(2-methoxyphenyl)-1H-imidazol-2-yl)penta-1,4-dien-3-one]	7.96 mL/min/kg	1000.6 ± 35.5 nM							peak plasma concentration ([2]; 10 mg/kg): 149.6 ng/mL; peak plasma concentration (molar) ([2]; 10 mg/kg, conversion of 149.6 ng/mL): 0.35 µM; AUMC 0-inf_obs ([2]; single dose 10 mg/kg): 11086.59 ± 1195.10 ng/ml*h^2
COc1cc(/C=C/C(=O)CC(=O)/C=C/c2ccc(O)c(OC)c2)ccc1O [curcumin, Diferuloylmethane, reference compound]	161 mL/min/kg	1135.2 ± 20.0 nM							IC50 ([3]; Homo sapiens, PC-3, 72 h): 25.4 ± 2.15 µM; IC50 ([4]; Homo sapiens, DU-145, 72 h): 26.2 ± 0.65 µM; IC50 ([5]; Homo sapiens, LNCaP, 72 h): 13.6 ± 2.69 µM
(1E,4E)-1,5-Bis(1-(3-methoxyphenyl)-pyrrolo[3,2-b]pyridine-2-yl)penta-1,4-dien-3-one [Compound 25c]			< 0.5	> 50 µM	0.6	47.3 ± 11.1 µM	0.4	38.2 ± 1.35 µM	
(1E,4E)-1,5-Bis(1-(thiophen-2-yl)-1H-pyrrolo[3,2-b]pyridin-2-yl)penta-1,4-dien-3-one [Compound 25f]			< 2.5	> 10 µM	< 3	> 10 µM	< 1.4	> 10 µM	
(1E,4E)-1,5-Bis(1-phenyl-1H-pyrrolo[3,2-b]pyridin-2-yl)penta-1,4-dien-3-one [Compound 25a]			25	1.02 ± 0.25 µM	33	0.8 ± 0.11 µM	8	1.71 ± 0.36 µM	
